The values below come from ChEMBL document CHEMBL6177921, “Enhancing the antimycobacterial efficacy of pyridine-4-carbohydrazide: linkage to additional antimicrobial agents via oxocarboxylic acids” (RSC Med Chem, 2025).

Converted amounts (≈) assume the structure as drawn. Where only a bound is given, the exact number is not on record here.

Holding throughout (type): functional
Experiment [1] deals with Mycobacterium tuberculosis. As to the kind of experiment: Antimycobacterial activity against multidrug sensitive Mycobacterium tuberculosis H37Rv CNCTC 331/88 assessed as bacterial growth inhibition incubated for 14 days by two-fold serial dilution method. Conditions: H37Rv CNCTC 331/88, 336 h, time 14 day.
The test system of experiment [2] is Mycobacterium tuberculosis. As to the kind of experiment: Antimycobacterial activity against Mycobacterium tuberculosis H37Rv CNCTC 331/88 assessed as bacterial growth inhibition incubated for 21 days by two fold serial dilution method. The note with it: H37Rv CNCTC 331/88, 504 h, time 21 day.
For experiment [3], the system named is Mycobacterium avium. Briefly: Antimycobacterial activity against INH/RIF/rifabutin/OFX/EMB resistant Mycobacterium avium CNCTC 330/88 assessed as bacterial growth inhibition incubated for 14 days by two-fold serial dilution method. Conditions: CNCTC 330/88, 336 h, time 14 day. The essentials: (§1)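 M. avium CNCTC 330/88 (stock suspension dilution 10−5) grown in Šula's semisynthetic liquid medium; two-fold serial dilutions 1000 to 1 μM from DMSO stocks (final DMSO 1.0% v/v); final load 1.5 × 10^5 CFU mL−1; MIC read visually as lowest concentration giving complete growth inhibition after 14 and 21 days.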

In experiment [4] the test system is Mycobacterium avium. As to the kind of experiment: Antimycobacterial activity against INH/RIF/rifabutin/OFX/EMB resistant Mycobacterium avium CNCTC 330/88 assessed as bacterial growth inhibition incubated for 21 days by two-fold serial dilution method. Conditions: CNCTC 330/88, 504 h, time 21 day. The procedure, abridged:
as §1

For experiment [5], the system named is Mycobacterium kansasii. As to the kind of experiment: Antimycobacterial activity against INH/RIF/rifabutin/OFX/EMB Mycobacterium kansasii CNCTC 6509/96 clinical isolate assessed as bacterial growth inhibition incubated for 7 days by two-fold serial dilution method. Conditions: CNCTC 6509/96, 168 h, time 7 day. The essentials: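 Šula's liquid semisynthetic medium; M. kansasii clinical isolate 6509/96 used at stock dilution 10−4, final ~1.5 × 10^5 CFU mL−1. Two-fold dilutions ran 1000–1 μM with final DMSO 1.0% (v/v). MIC was read visually as complete growth inhibition after 7, 14 and 21 days.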

In experiment [6] the test system is Mycobacterium kansasii. Briefly: Antimycobacterial activity against multi-drug resistant Mycobacterium kansasii CNCTC 6509/96 clinical isolate assessed as bacterial growth inhibition incubated for 14 days by two-fold serial dilution method. Conditions: CNCTC 6509/96, 336 h, time 14 day. The essentials: (§2)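 M. kansasii clinical isolate 6509/96 (stock dilution 10−4) in Šula's semisynthetic liquid medium; two-fold serial dilutions 1000 to 1 μM, DMSO final 1.0% v/v; final load 1.5 × 10^5 CFU mL−1; MIC read visually as complete growth inhibition at 7, 14 and 21 days.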

Experiment [7] deals with Mycobacterium kansasii. Briefly: Antimycobacterial activity against multi-drug resistant Mycobacterium kansasii clinical isolate CNCTC 6509/96 assessed as bacterial growth inhibition incubated for 21 days by two-fold serial dilution method. The note with it: CNCTC 6509/96, 504 h, time 21 day. The essentials: as §2
Experiment [8] relates to Candida albicans. Briefly: Antifungal activity against Candida albicans ATCC 24443 measured after 24 to 48 hrs by microdilution broth method. Conditions: time 24-48 hrs. The essentials:
(§3)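 Yeast broth microdilution per EUCAST, slightly modified. Medium was RPMI-1640 with 2% glucose, MOPS-buffered to pH 7.0. Compounds were tested at 0.98–500 μM with final DMSO ≤1.0% (v/v). Inoculum came from 18–24 h cultures, final ~1–5 × 10^5 CFU mL−1. Plates were incubated statically, dark and humidified, at 35 ± 2 °C. MIC was read visually at 24 and 48 h (no visible growth).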
For orientation: Broth dilution looks for growth in wells or tubes with falling amounts of substance.

Experiment [9] deals with Candida albicans. As to the kind of experiment: Antifungal activity against Candida albicans CCM 8320 measured after 24 to 48 hrs by microdilution broth method. Conditions: time 24-48 hrs. The procedure, abridged:
as §3

Experiment [10] has as its system Pichia kudriavzevii. Briefly: Antifungal activity against Candida krusei ATCC 6258 measured after 24 to 48 hrs by microdilution broth method. Conditions: time 24-48 hrs. The procedure, abridged:
as §3

The subject of experiment [11] is Pichia kudriavzevii. Briefly: Antifungal activity against Candida krusei CCM 8271 measured after 24 to 48 hrs by microdilution broth method. Conditions: time 24-48 hrs. The procedure, abridged:
as §3

Experiment [12] deals with Candida parapsilosis. Briefly: Antifungal activity against Candida parapsilosis ATCC 22019 measured after 24 to 48 hrs by microdilution broth method. The note with it: Lodderomyces parapsilosis, time 24-48 hrs. The procedure, abridged: as §3
Experiment [13] has as its system Candida parapsilosis. As to the kind of experiment: Antifungal activity against Candida parapsilosis CCM 8260 measured after 24 to 48 hrs by microdilution broth method. The note with it: Lodderomyces parapsilosis, time 24-48 hrs. The essentials: as §3
For experiment [14], the system named is Candida tropicalis. Briefly: Antifungal activity against Candida tropicalis ATCC 750 measured after 24 to 48 hrs by microdilution broth method. The note with it: time 24-48 hrs. The essentials:
as §3

Experiment [15] deals with Candida tropicalis. As to the kind of experiment: Antifungal activity against Candida tropicalis CCM 8264 measured after 24 to 48 hrs by microdilution broth method. The note with it: time 24-48 hrs. The procedure, abridged:
as §3

The next experiment concerns Aspergillus fumigatus. Briefly: Antifungal activity against Aspergillus fumigatus ATCC 204305 measured after 24 to 48 hrs by microdilution broth method. The note with it: time 24-48 hrs. The essentials: (§4)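 Filamentous fungi tested by broth microdilution per EUCAST with minor changes. Compounds were tested at 0.98–500 μM with final DMSO ≤1.0% (v/v). Plates were incubated statically, dark and humidified, at 35 ± 2 °C for 24 and 48 h. MIC was the lowest concentration showing no visible growth.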

The subject of another experiment is Aspergillus flavus. As to the kind of experiment: Antifungal activity against Aspergillus flavus CCM 8363 measured after 24 to 48 hrs by microdilution broth method. The note with it: time 24-48 hrs. The procedure, abridged:
as §4

The next experiment deals with Lichtheimia corymbifera. Briefly: Antifungal activity against Lichtheimia corymbifera CCM 8077 measured after 24 to 48 hrs by microdilution broth method. The note with it: time 24-48 hrs. The procedure, abridged:
as §4

Experiment [16] has as its system Trichophyton interdigitale. Briefly: Antifungal activity against Trichophyton interdigitale ATCC 9533 measured after 24 to 48 hrs by microdilution broth method. The note with it: time 24-48 hrs.
Experiment [17] deals with Trichophyton interdigitale. As to the kind of experiment: Antifungal activity against Trichophyton interdigitale CCM 8377 measured after 24 to 48 hrs by microdilution broth method. Conditions: time 24-48 hrs.

As to `C/C(=N\NC(=O)c1ccncc1)C(=O)Nc1ccc(Oc2ccc(Cl)cc2)c(Cl)c1`, the MIC in experiment [1] was 0.5 µM (≈ 0.222 µg/mL); in experiment [2] it was 0.5 µM (≈ 0.222 µg/mL); in the experiment with Mycobacterium avium [3], 500 µM (≈ 222 µg/mL); in the experiment with Mycobacterium avium [4] it was 500 µM (≈ 222 µg/mL); in the experiment on Mycobacterium kansasii [5], 32 µM (≈ 14.2 µg/mL); with Mycobacterium kansasii [6], 64 µM (≈ 28.4 µg/mL). Further, the MIC in the experiment with Mycobacterium kansasii [7] is 64 µM (≈ 28.4 µg/mL); with Candida albicans [8], above 500 µM; against Candida albicans [9] it was above 500 µM; against Pichia kudriavzevii [10], above 500 µM; in the experiment with Pichia kudriavzevii [11], above 500 µM; in the experiment on Candida parapsilosis [12], above 500 µM. In addition, the MIC with Candida parapsilosis [13], in the experiment on Candida tropicalis [14], in the experiment with Candida tropicalis [15], against Aspergillus fumigatus, in the experiment on Aspergillus flavus and against Lichtheimia corymbifera was above 500 µM in each case. Also, the MIC in [16] and in experiment [17] was above 500 µM throughout.

For `Nc1ccc(S(=O)(=O)Nc2ccc(Oc3ccccc3)cc2)cc1`, the MIC in [1] turned out to be 500 µM (≈ 170 µg/mL); in [2], 500 µM (≈ 170 µg/mL); in the experiment with Mycobacterium avium [3], 1000 µM (≈ 340 µg/mL); in the experiment with Mycobacterium avium [4], 1000 µM (≈ 340 µg/mL); in the experiment on Mycobacterium kansasii [5], 250 µM (≈ 85.1 µg/mL); in the experiment on Mycobacterium kansasii [6] it was 500 µM (≈ 170 µg/mL). Besides, the MIC in the experiment with Mycobacterium kansasii [7] worked out at 500 µM (≈ 170 µg/mL).

On to `C/C(=N\NC(=O)c1ccncc1)C(=O)O` [PYRUVIC ACID ISONIAZID], for which the MIC in experiment [1] was 1 µM (≈ 0.207 µg/mL); in experiment [2] it was 1 µM (≈ 0.207 µg/mL); in the experiment with Mycobacterium avium [3] it was 500 µM (≈ 104 µg/mL); in the experiment with Mycobacterium avium [4], above 1000 µM; in the experiment on Mycobacterium kansasii [5], 8 µM (≈ 1.66 µg/mL); in the experiment on Mycobacterium kansasii [6] it was 16 µM (≈ 3.32 µg/mL). In the experiment on Mycobacterium kansasii [7], the MIC stood at 16 µM (≈ 3.32 µg/mL).

With `NS(=O)(=O)c1ccc(NC(=O)/C=N/NC(=O)c2ccncc2)cc1`, the MIC in experiment [1] is 1 µM (≈ 0.347 µg/mL); in [2], 2 µM (≈ 0.695 µg/mL); with Mycobacterium avium [3] it was 1000 µM (≈ 347 µg/mL); in the experiment on Mycobacterium avium [4], at least 1000 µM; with Mycobacterium kansasii [5], 16 µM (≈ 5.56 µg/mL); with Mycobacterium kansasii [6], 32 µM (≈ 11.1 µg/mL). Besides, the MIC in the experiment with Mycobacterium kansasii [7] is 32 µM (≈ 11.1 µg/mL).

In the case of `C/C(=N\NC(=O)c1ccncc1)C(=O)Nc1ccc(S(=O)(=O)Nc2cc(C)on2)cc1`, the MIC in experiment [1] was 0.5 µM (≈ 0.221 µg/mL); in [2], 1 µM (≈ 0.442 µg/mL); with Mycobacterium avium [3], 1000 µM (≈ 442 µg/mL); in the experiment with Mycobacterium avium [4], at least 1000 µM; with Mycobacterium kansasii [5] it was 16 µM (≈ 7.08 µg/mL); with Mycobacterium kansasii [6], 32 µM (≈ 14.2 µg/mL). The minimal inhibitory concentration (MIC) with Mycobacterium kansasii [7] was 32 µM (≈ 14.2 µg/mL); against Candida albicans [8] it was above 500 µM; against Candida albicans [9], above 500 µM; with Pichia kudriavzevii [10], above 500 µM; in the experiment with Pichia kudriavzevii [11], above 500 µM; in the experiment with Candida parapsilosis [12], above 500 µM. Further, the MIC against Candida parapsilosis [13], in the experiment with Candida tropicalis [14], against Candida tropicalis [15], with Aspergillus fumigatus, against Aspergillus flavus and in the experiment on Lichtheimia corymbifera was above 500 µM each time. Moreover, the MIC in experiment [16] and in experiment [17] was above 500 µM in each case.

With `Nc1ccc(S(=O)(=O)Nc2ccc(Sc3ccc([N+](=O)[O-])cc3)cc2)cc1`, the MIC in experiment [1] was 125 µM (≈ 50.2 µg/mL); in experiment [2], at least 1000 µM; in the experiment with Mycobacterium avium [3], at least 1000 µM; with Mycobacterium avium [4] it was at least 1000 µM; in the experiment with Mycobacterium kansasii [5], 8 µM (≈ 3.21 µg/mL); in the experiment on Mycobacterium kansasii [6], at least 1000 µM. Besides, the MIC in the experiment on Mycobacterium kansasii [7] was at least 1000 µM.

`COC(=O)c1ccc(NS(=O)(=O)c2ccc(N)cc2)cc1O`: the MIC in experiment [1] was 250 µM (≈ 80.6 µg/mL); in experiment [2], 250 µM (≈ 80.6 µg/mL); with Mycobacterium avium [3], above 1000 µM; with Mycobacterium avium [4] it was above 1000 µM; with Mycobacterium kansasii [5] it was 1000 µM (≈ 322 µg/mL); with Mycobacterium kansasii [6], above 1000 µM. For the same compound, the MIC in the experiment with Mycobacterium kansasii [7] is above 1000 µM.

Take `O=C(/C=N/NC(=O)c1ccncc1)Nc1ccc(S(=O)(=O)Nc2nccs2)cc1`: the MIC in experiment [1] turned out to be 2 µM (≈ 0.861 µg/mL); in [2], 4 µM (≈ 1.72 µg/mL); with Mycobacterium avium [3] it was 250 µM (≈ 108 µg/mL); in the experiment on Mycobacterium avium [4] it was 500 µM (≈ 215 µg/mL); with Mycobacterium kansasii [5], 8 µM (≈ 3.44 µg/mL); with Mycobacterium kansasii [6] it was 8 µM (≈ 3.44 µg/mL). In addition, the MIC in the experiment with Mycobacterium kansasii [7] turned out to be 8 µM (≈ 3.44 µg/mL).

The MIC is the smallest concentration in the dilution series that meets the test's criterion for growth inhibition.
